Results on one molecule are retold here after ChEMBL document CHEMBL3046072, “Plant P5C reductase as a new target for aminomethylenebisphosphonates” (J Agric Food Chem, 2007).

The experiment deals with T1, Pyrroline-5-carboxylate reductase (Arabidopsis thaliana, UniProt P54904).
T1 sequence (P54904 whole entry): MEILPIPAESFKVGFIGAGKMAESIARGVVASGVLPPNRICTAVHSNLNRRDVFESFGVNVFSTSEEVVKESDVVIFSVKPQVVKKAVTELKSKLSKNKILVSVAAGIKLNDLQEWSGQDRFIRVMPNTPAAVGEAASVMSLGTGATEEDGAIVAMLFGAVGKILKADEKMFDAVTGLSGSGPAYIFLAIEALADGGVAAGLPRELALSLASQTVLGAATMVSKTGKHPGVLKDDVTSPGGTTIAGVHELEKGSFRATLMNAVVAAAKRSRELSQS
The experiment in a line: Inhibition of Arabidopsis thaliana P5C reductase catalytic activity. The note with it: read-out: I50. The method in brief: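 P5C reductase partially purified from A. thaliana Columbia suspension-cultured cells by ammonium sulfate cut and two DEAE-Sephacel steps. Assay at 35 °C: 100 mM Tris-HCl pH 8.0, 0.1 mM MgCl2, 2 mM DL-P5C, 0.25 mM NADH. Read as NADH oxidation at 340 nm, or as P5C loss by ninhydrin at 535 nm. Inhibitor neutralised to pH 7.4, tested over 0.010–5 mM. I50 from regression of % control activity versus log concentration.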

As for `O=P(O)(O)C(Nc1cc(Cl)cc(Cl)c1)P(=O)(O)O` [(3,5-DICHLOROPHENYLAMINO)METHYLENEDIPHOSPHONIC ACID], the IC50 stood at 77 µM.
